# Source: PubChem BioAssay
# UPR CHOP act – activators of apoptotic CHOP UPR arm, primary screen, cell-based, CHO-CHOP luciferase reporter, luminescence, uHTS | UPR activation; percent of tunicamycin response over DMSO baseline | activation, % at 10 µM | 330,000 tested, 0.34% active | AID 449763, 2010;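 active means at 10 µM dose, activation of 40% or more, normalized to positive control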;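 further: 100% = tunicamycin at 10 µg/mL and 0% = DMSO alone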
#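 System: CHO CHOP reporter cells. Amount: 500 cells per well. Buffer or medium: F12 medium, 10% FBS. Compound dosing: one dose, 10 µM in 0.5% DMSO. Incubation: 6 h compound exposure at 37 °C after overnight seeding. Technique: Steady-Glo luciferase luminescence. Benchmarks: tunicamycin and DMSO controls.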
# V-ATPase pH – regulators of yeast V-ATPase proton pumping, primary screen, pHLuorin cytosolic pH fluorescence. S. cerevisiae. response, % at 10 µM. 350,000 tested, 0.37% active. AID 504577, 2011; in the data active means response mostly above about 7.3%, no sharp cut-off; inactive means mostly below about 5.4%; further: actives read high
# XBP1 UPR activ – activators of adaptive XBP1 UPR arm, primary screen, cell-based, CHO-XBP1 luciferase reporter, luminescence, uHTS | activation, % at 20 µM | IRE1-XBP1 UPR activation; percent of tunicamycin response, DMSO as zero | 330,000 tested, 0.33% active | AID 463104, 2010;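 active means versus positive control, 20 µM dose yields 30% or more activation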;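 further: 100% = tunicamycin at 10 µg/mL and 0% = DMSO only wells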
#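 assay system = CHO-XBP1 luciferase reporter cells | amount = 1000 cells/well | buffer or medium = F12 plus 10% FBS | compound dosing = single point, 20 µM final compound, 1% DMSO | incubation = 16-18 h cell attachment at 37 °C, then 6 h compound exposure | detection = Steady-Glo luminescence read | controls = tunicamycin 10 µg/mL and vehicle-only wells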
# Tb MetRS inh – T. brucei MetRS inhibitors, primary screen, biochemical, luminescence; methionyl-tRNA synthetase (Trypanosoma brucei brucei); purified T. brucei MetRS, ATP depletion, Kinase-Glo luminescence; inhibition, % at 11.9 µM; 360,000 tested, 0.4% active;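 active means inhibition above a per-plate cutoff of the control wells' mean inhibition plus 3 SD, cut at about 5.5% in these data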;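 further: 0% = DMSO wells median and 100% = median of wells with control inhibitor compound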
#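 Measured by: Kinase-Glo luciferase luminescence reporting remaining unconsumed ATP. Material: purified T. brucei MetRS enzyme. Doses: 11.9 µM compound single dose, 0.9% DMSO. Medium: HEPES buffer containing pyrophosphatase, BSA, spermine, DTT. Times: 15 min preincubation, 2 h reaction, all 25 °C. Reagent: methionine, ATP and bulk E. coli tRNA.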
# CHOP inh – inhibitors of CHOP promoter induction, primary screen, cell-based, unfolded protein response, luciferase reporter; 220,000 tested, 3.8% active; CHO-K1 CHOP-promoter luciferase, tunicamycin-induced, 15-18 h; inhibition, % at 10 µM;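 active means compounds that reduced the stress-induced luciferase reporter signal by more than about 70% of percent inhibition, limit read from the data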;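 further: 0% = tunicamycin plus vehicle and 100% = wells without tunicamycin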
# * marks the source's active call; other numbers are inactive results; / = no result shown. This excerpt belongs to a sample that is enriched for hits.
SMILES,UPR CHOP act,V-ATPase pH,XBP1 UPR activ,Tb MetRS inh,CHOP inh
COc1cccc(COc2ccccc2C2Nc3ccc(Br)cc3C(=O)N2NC(=O)c2ccncc2)c1 (stereo not drawn),4.6,5.7,3.8,-0.3,55.8
O=C(COC(=O)[C@H](Cc1c[nH]c2ccccc12)NC(=O)c1ccc(Cl)cc1)Nc1ccc2c(c1)OCO2,4.0,-3.2,7.4,1.1,81.5*
Cc1ccc2c(c1)c1c3n2CCCNC3CCC1 (stereo not drawn),-1.5,3.1,0.6,-0.1,26.8
Cc1cc(CSc2nc(C)cc(=O)[nH]2)c2ncccc2c1,1.4,1.7,-2.1,-0.4,86.8*
O=C(CN1CCC(n2nnc3cc(C(F)(F)F)ccc32)CC1)Nc1ccc2c(c1)CCC2,-2.5,-5.3,-4.7,-1.0,78.2*
COc1ccc(-c2cc(C(F)(F)F)nc(NCc3ccco3)n2)cc1OC,0.7,-0.3,4.2,-1.1,75.1*
CN1CCc2c(sc3c2C(=O)NC(c2cn(Cc4ccccc4)c4ccccc24)N3)C1 (stereo not drawn),0.1,0.4,4.4,-0.1,78.6*
Cc1ccc(SCC2(O)CCN(S(=O)(=O)c3ccc(Cl)cc3)CC2)cc1,-1.1,-1.4,0.1,-0.4,81.4*
CC1CCCCC1NC(=S)Nc1ccc(SC(F)F)cc1 (stereo not drawn),3.9,-0.4,0.3,-0.1,-12.5
CN(C)C(=O)c1cccc(-c2cccc(-c3nc(C(=O)NCc4ccccc4)cc4c3[C@@H](CCO)N(S(=O)C(C)(C)C)C4)c2)c1 (stereo partly drawn),/,/,/,0.2,/
CCCCOc1ccc(S(=O)(=O)N2CCN(C)CC2)cc1,1.6,0.9,-0.5,-0.3,/
C=CCn1c(CCCOc2ccc(Cl)cc2Cl)n[nH]c1=S,-0.2,-4.5,0.2,0.4,64.0
O=C(CCN1C(=O)/C(=C/c2ccc(Cl)cc2)SC1=S)NC1C=CS(=O)(=O)C1 (stereo not drawn),0.3,-0.5,0.3,-0.8,/
Cc1cc(C)c(NC(=O)CSc2nc3ncc(Cl)cc3[nH]2)c(C)c1,0.5,-2.2,-2.8,-0.1,/
Cc1ccc(NC(=O)COc2cccc(/C=C3\SC(=S)N(CCC(=O)O)C3=O)c2)cc1Cl,-0.4,1.6,0.2,-0.2,98.0*
COc1cc2oc(=O)cc(-c3ccc(-c4ccc(CO)cc4)cc3)c2c(OC)c1OC,0.1,-4.4,0.4,-2.3,/
CCCCNC(=O)Cn1c(=O)oc2cc(S(=O)(=O)N3CC(C)CC(C)C3)ccc21 (stereo not drawn),-1.6,1.4,-0.5,-0.3,93.9*
O=[N+]([O-])c1cccnc1N1CCC(c2cc(-c3ccc(Cl)cc3)n[nH]2)CC1,2.4,-0.5,0.4,0.5,99.8*
CC1=NNC(=O)/C1=C\c1cn(-c2ccccc2)nc1-c1ccccc1,/,0.4,/,0.1,108.0*
COc1ccc(CNCCCC(=O)Nc2c(Cl)ccc(C)c2Cl)cc1OC,-1.0,-1.8,-0.5,0.5,/
O=C(NCCS(=O)(=O)N1CCN(c2cccc(Cl)c2)CC1)c1ccco1,-0.5,-2.0,-2.3,-0.3,/
C=CCN1C=CC(=O)CC1,0.1,1.2,2.9,-0.6,-10.8
O=C(CSc1nc(-c2ccc(F)cc2)cc(C(F)(F)F)n1)Nc1ccc2c(c1)OCO2,1.1,0.3,-0.5,0.5,73.0*
CCn1c(CNc2cccc(Cl)c2)nnc1SCC(=O)OC1CCCCC1,1.5,3.3,-0.7,-0.8,71.9*
CCCC(=O)Nc1ccc2oc(-c3ccc(OC)c(Br)c3)nc2c1,2.2,2.1,8.2,-0.4,95.8*
SMILES,UPR CHOP act,V-ATPase pH,XBP1 UPR activ,Tb MetRS inh,CHOP inh
CCOC(=O)c1c(C)[nH]c2ccc(O)cc12,-0.3,-4.8,0.9,-0.3,11.1
CC(C)OC(=O)c1c(NC(=O)Cn2cnc([N+](=O)[O-])n2)sc2c1CCCC2,0.5,1.4,-1.6,-0.1,93.3*
O=C(CC(NC(=O)C(F)(F)F)c1ccccc1)Nc1nnc(CCc2ccccc2)s1 (stereo not drawn),-2.2,4.1,-3.6,-0.1,93.8*
Cc1nc(SCC(=O)NCCc2ccccc2)c2oc3ccccc3c2n1,-2.2,-3.5,-0.2,-1.1,54.7
CC(C)c1ccc(NC(=O)c2snc3ccc(Cl)cc23)cc1,5.7,-2.7,11.0,0.2,78.9*
CCc1cccc2c(SCC(=O)NCC3CCCO3)nc(-c3ccc(F)cc3)nc12 (stereo not drawn),2.3,1.9,-0.3,-1.6,78.8*
O=C(CSc1ccccc1)Nc1nc2ccccc2[nH]1,4.6,31.5*,-0.8,2.7,-11.9
O=C(CC1SC(=Nc2ccccc2)N(CCO)C1=O)Nc1ccccc1 (stereo not drawn),0.0,2.7,-3.4,-1.0,-0.7
O=C(O)CCCCCNc1nc(=S)[nH]c2ccccc12,-1.6,1.4,-2.0,0.1,0.5
COc1cc(C2c3c(oc4ccccc4c3=O)C(=O)N2Cc2ccco2)ccc1O (stereo not drawn),-1.9,0.6,0.2,-0.6,24.2
Oc1[nH]c2ccccc2c1N=NC(=S)NCC1CCCO1 (stereo not drawn),2.4,0.4,-0.1,-0.4,1.5
CCOC(=O)C1(C)CCCCCN1C(=O)c1ccc(C(F)(F)F)nc1C (stereo not drawn),/,/,/,0.6,/
CC1(C)Cc2ccccc2-c2nnc(SCC(=O)N3CCc4ccccc43)n21,-0.3,1.4,1.6,-0.8,76.7*
O=C(Nc1ccc2c(c1)OCO2)c1cc(-c2cccc(O)c2)on1,8.9,-0.9,-0.6,0.1,/
NC(=O)CC(NC(=O)c1ccc(Br)cc1)c1ccc(NC2CCCCCCC2)c([N+](=O)[O-])c1 (stereo not drawn),0.6,-2.1,1.7,-0.1,/
O=C1NN(c2ccccc2)C(=O)/C1=C/c1ccc(Sc2cccc3ccccc23)o1,6.5,1.0,3.1,-0.5,104.3*
O=C1c2ccccc2C(=O)N1c1ncn[nH]1,-0.9,-3.2,-3.2,-0.4,5.2
CCOC(=O)c1nnn(-c2nc(N3CCCC3)nc(N3CCCC3)n2)c1-c1ccccc1,-0.7,-2.4,2.4,-0.1,89.3*
CC(=O)O[C@H]1CC(C)(C)C(=C=C/C(C)=C/C=C/C(C)=C/C=C/C=C(C)/C=C/C=C(\C)C(=O)C[C@@]23O[C@]2(C)C[C@@H](O)CC3(C)C)[C@](C)(O)C1,1.4,/,1.3,/,-71.3
CC(C)n1nc(C(=O)OCC(=O)c2c[nH]c3ccccc23)c2ccccc2c1=O,1.0,-7.9,4.3,0.4,80.5*
Cc1ccc(NS(=O)(=O)c2ccc(Cl)c(NC(=S)NC(=O)C3CCCCC3)c2)cc1Cl,1.3,-4.2,4.4,-0.9,95.6*
Cc1ccc2oc(/N=C(\N)NC(=O)C(C)(C)C)nc2c1,-8.0,1.7,-9.8,-1.0,86.4*
Cc1ccc(NC(=O)CCNS(=O)(=O)c2cccc3nonc23)cc1,1.4,-1.6,-1.7,-1.0,74.9*
